# Experimental data from different studies.
# Compare with care: the assays were run in different laboratories.
Structure (SMILES),cell line,assay,conditions,measurement,value
COc1c2c(cc3c1OCO3)[C@]13C=C[C@H](OC)C[C@@H]1[N@](C2)C[C@H]3OC(=O)c1ccoc1,SAOS-2,"cell growth or viability, WST-1",,IC50,> 10000 nM
C/C1=C/C(=O)O[C@@H]2C[C@@H](CC[C@H](C)/C=C\C=C\CC1)O[C@@](O)([C@@H]1CSC(=O)N1)C2,MCF7,"cell growth or viability, MTT",72 h,IC50,480 nM
Cn1cncc1[C@@](N)(c1ccc(Cl)cc1)c1ccc2c(c1)c(-c1cccc(Cl)c1)cc(=O)n2C,FaDu,cell growth or viability,72 h,IC50,2730 nM
COc1c2c(cc3c1OCO3)[C@]13C=C[C@H](OC)C[C@@H]1[N@](C2)C[C@H]3OC(=O)c1ccc2ccccc2c1,SAOS-2,"cell growth or viability, WST-1",,IC50,> 10000 nM
Cc1c2ccncc2c(C)c2c1[nH]c1ccccc12,THP-1,"TNF-α release, inhibitor","17 h, LPS-stimulated",IC50,1570 nM
COc1c2ccoc2cc2oc(=O)ccc12,HEp-2,"cell growth or viability, WST-1",48 h,IC50,23400 nM
CCCCCCCC(=O)SCC/C=C/[C@@H]1CC(=O)NCc2nc(cs2)C2=N[C@@](C)(CS2)C(=O)N[C@@H](C(C)C)C(=O)O1,SW-620,"cell growth or viability, resazurin",48 h,IC50,26.5 nM
c1ccc([C@@H]2C[C@H]2NC2CCNCC2)cc1,TF-1a,"cell growth or viability, resazurin",96 h,EC50,1.55 nM
C[C@@H](O)[C@H](NC(=O)[C@H](CCCNC(=N)N)NC(=O)[C@H](CC(N)=O)NC(=O)[C@H](CC(N)=O)NC(=O)[C@@H](N)CCCNC(=N)N)C(=O)N[C@@H](CO)C(=O)NCC(=O)N[C@@H](Cc1ccccc1)C(=O)N[C@@H](CCCCN)C(=O)N[C@@H](Cc1c[nH]c2ccccc12)C(=O)O,THP-1,"cell growth or viability, ATP luminescence",48 h,IC50,1800 nM
CC(C)[C@H](N)C(=O)N1CCC[C@H]1B(O)O,THP-1,"cell growth or viability, ATP luminescence",48 h,IC50,206 nM
